Calls of active or inactive are those of the source. The calls are words filed in the database; no cut-off is given here. Where a SMILES comes first, the peptide text is derived from it. The star is where a group is joined. X1 = CC(C)CCC[C@@H](C)[C@H]1CC[C@H]2[C@@H]3CC=C4C[C@@H](OC(=O)C*)CC[C@]4(C)[C@H]3CC[C@]12C
How the values were obtained:
Assay type in all cases: cell-based
[1] = biological target: T1, Envelope glycoprotein (Zaire ebolavirus (strain Mayinga-76) (ZEBOV) (Zaire Ebola virus)) (UniProt Q05320); assay: Inhibition of Vesicular stomatitis virus particle bearing EBOV glycoprotein-mediated viral entry in African green monkey Vero cells at 20 uM incubated for 1 hr prior to viral addition measured after 1 hr by fluorescence microscopy relative to control
T1 sequence (whole entry): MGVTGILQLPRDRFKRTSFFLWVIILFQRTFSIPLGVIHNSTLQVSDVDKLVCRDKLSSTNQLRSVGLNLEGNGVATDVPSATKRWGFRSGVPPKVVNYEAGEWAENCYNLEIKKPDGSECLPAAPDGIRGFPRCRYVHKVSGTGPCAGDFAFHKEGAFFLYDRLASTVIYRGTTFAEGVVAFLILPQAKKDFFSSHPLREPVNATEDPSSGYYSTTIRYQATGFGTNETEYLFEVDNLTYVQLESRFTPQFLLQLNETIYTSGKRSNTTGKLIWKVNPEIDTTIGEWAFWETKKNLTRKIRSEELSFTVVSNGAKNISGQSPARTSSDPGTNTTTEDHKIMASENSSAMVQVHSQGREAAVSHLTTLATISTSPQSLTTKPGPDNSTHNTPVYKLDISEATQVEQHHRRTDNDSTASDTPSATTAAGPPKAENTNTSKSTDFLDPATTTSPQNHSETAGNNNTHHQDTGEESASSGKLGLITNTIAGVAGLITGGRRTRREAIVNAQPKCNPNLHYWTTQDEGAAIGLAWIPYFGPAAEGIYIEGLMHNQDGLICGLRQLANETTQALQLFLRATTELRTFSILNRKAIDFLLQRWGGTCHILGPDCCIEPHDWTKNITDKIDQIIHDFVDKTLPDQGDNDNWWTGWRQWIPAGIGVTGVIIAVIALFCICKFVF
In short: (§1)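 Vero host cells were infected with VSV particles bearing the EBOV glycoprotein in place of G, with a matrix protein–eGFP fusion. Primary infection events were quantified by fluorescence confocal microscopy, and inhibition was expressed as fold or percent reduction in infection versus control.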

[2] = system: Vero; assay: Cytotoxicity against African green monkey Vero cells at 40 uM by Cyto Tox Glo assay; settings: chlorocebus sabaeus
In short: (§2)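 Vero cells exposed to peptide were scored for tolerance by visual inspection and by a commercial cell viability assay.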

[3] = system: Vero; assay: Inhibition of Vesicular stomatitis virus envelope glycoprotein G-mediated viral entry in African green monkey Vero cells at >10 uM incubated for 1 hr prior to viral addition measured after 1 hr by fluorescence microscopy relative to control
[4] = system: Vero; assay: Inhibition of Vesicular stomatitis virus envelope glycoprotein G-mediated viral entry in African green monkey Vero cells at 10 uM incubated for 1 hr prior to viral addition measured after 1 hr by fluorescence microscopy relative to control
[5] = biological target: T1, Envelope glycoprotein (Zaire ebolavirus (strain Mayinga-76) (ZEBOV) (Zaire Ebola virus)); assay: Inhibition of Vesicular stomatitis virus particle bearing EBOV glycoprotein-mediated viral entry in African green monkey Vero cells at 40 uM incubated for 1 hr prior to viral addition measured after 1 hr by fluorescence microscopy relative to control; in short: as §1
[6] = system: Vero; assay: Inhibition of Vesicular stomatitis virus envelope glycoprotein G-mediated viral entry in African green monkey Vero cells at 40 uM incubated for 1 hr prior to viral addition measured after 1 hr by fluorescence microscopy relative to control
[7] = biological target: T1, Envelope glycoprotein (Zaire ebolavirus (strain Mayinga-76) (ZEBOV) (Zaire Ebola virus)); assay: Inhibition of Vesicular stomatitis virus particle bearing EBOV glycoprotein-mediated viral entry in African green monkey Vero cells incubated for 1 hr prior to viral addition measured after 1 hr by fluorescence microscopy relative to control; in short: as §1
[8] = system: Vero; assay: Cytotoxicity against African green monkey Vero cells at 30 to 40 uM by Cyto Tox Glo assay; settings: chlorocebus sabaeus; in short: as §2
[9] = system: Vero; assay: Inhibition of Vesicular stomatitis virus envelope glycoprotein G-mediated viral entry in African green monkey Vero cells incubated for 1 hr prior to viral addition measured after 1 hr by fluorescence microscopy relative to control
[10] = system: Vero; assay: Cytotoxicity against African green monkey Vero cells at >15 uM by Cyto Tox Glo assay; settings: chlorocebus sabaeus
[11] = biological target: T1, Envelope glycoprotein (Zaire ebolavirus (strain Mayinga-76) (ZEBOV) (Zaire Ebola virus)); assay: Inhibition of Vesicular stomatitis virus particle bearing EBOV glycoprotein-mediated viral entry in African green monkey Vero cells at 75 uM incubated for 1 hr prior to viral addition measured after 1 hr by fluorescence microscopy relative to control
[12] = biological target: T1, Envelope glycoprotein (Zaire ebolavirus (strain Mayinga-76) (ZEBOV) (Zaire Ebola virus)); assay: Inhibition of Vesicular stomatitis virus particle bearing EBOV glycoprotein-mediated viral entry in African green monkey Vero cells at >20 uM incubated for 1 hr prior to viral addition measured after 1 hr by fluorescence microscopy relative to control; in short: as §1

SMILES: CC[C@H](C)[C@H](NC(=O)CNC(=O)[C@H](CO)NC(=O)CNC(=O)[C@H](CCCCN)NC(=O)[C@H](CCCCN)NC(=O)[C@H](CCCCN)NC(=O)[C@H](CCCCN)NC(=O)[C@@H](N)CSCC(=O)O[C@H]1CC[C@@]2(C)C(=CC[C@H]3[C@@H]4CC[C@H]([C@H](C)CCCC(C)C)[C@@]4(C)CC[C@@H]32)C1)C(=O)N[C@@H](CCC(=O)O)C(=O)N1CCC[C@H]1C(=O)N[C@@H](Cc1cnc[nH]1)C(=O)N[C@@H](CC(=O)O)C(=O)N[C@@H](Cc1c[nH]c2ccccc12)C(=O)N[C@H](C(=O)N[C@@H](CCCCN)C(=O)N[C@@H](CC(N)=O)C(=O)N[C@H](C(=O)N[C@H](C(=O)N[C@@H](CC(=O)O)C(=O)N[C@@H](CCCCN)C(=O)N[C@H](C(=O)N[C@@H](CC(=O)O)C(=O)N[C@@H](CCC(N)=O)C(=O)N[C@H](C(=O)N[C@H](C(=O)N[C@@H](Cc1cnc[nH]1)C(=O)N[C@@H](CC(=O)O)C(=O)N[C@@H](Cc1ccccc1)C(=O)N[C@H](C(=O)N[C@@H](CC(=O)O)C(=O)N[C@@H](CCCCN)C(=O)O)C(C)C)[C@@H](C)CC)[C@@H](C)CC)[C@@H](C)CC)[C@@H](C)O)[C@@H](C)CC)[C@@H](C)O
- inhibition [1]: Active
- Activity [2]: 20%
- inhibition [3]: > 99%
- inhibition [4]: 90%
- Ratio [5]: 1000

SMILES: CC[C@H](C)[C@H](NC(=O)CNC(=O)[C@H](CO)NC(=O)CNC(=O)[C@H](CCCNC(=N)N)NC(=O)[C@H](CCCNC(=N)N)NC(=O)[C@H](CCCNC(=N)N)NC(=O)[C@H](CCC(N)=O)NC(=O)[C@H](CCCNC(=N)N)NC(=O)[C@H](CCCNC(=N)N)NC(=O)[C@H](CCCCN)NC(=O)[C@H](CCCCN)NC(=O)[C@H](CCCNC(=N)N)NC(=O)CNC(=O)[C@H](Cc1ccc(O)cc1)NC(C)=O)C(=O)N[C@@H](CCC(=O)O)C(=O)N1CCC[C@H]1C(=O)N[C@@H](Cc1cnc[nH]1)C(=O)N[C@@H](CC(=O)O)C(=O)N[C@@H](Cc1c[nH]c2ccccc12)C(=O)N[C@H](C(=O)N[C@@H](CCCCN)C(=O)N[C@H]1CSCC(=O)NCCC[C@@H](C(=O)N[C@@H](CCCCN)C(=O)N[C@H](C(=O)N[C@@H](CC(=O)O)C(=O)N[C@@H](CCC(N)=O)C(=O)N[C@H](C(=O)N[C@H](C(=O)N[C@@H](Cc2cnc[nH]2)C(=O)N[C@@H](CC(=O)O)C(=O)N[C@@H](Cc2ccccc2)C(=O)N[C@H](C(=O)N[C@@H](CC(=O)O)C(=O)N[C@@H](CCCCN)C(=O)O)C(C)C)[C@@H](C)CC)[C@@H](C)CC)[C@@H](C)CC)NC(=O)[C@H]([C@@H](C)O)NC(=O)[C@H]([C@@H](C)CC)NC1=O)[C@@H](C)O
- inhibition [6]: 80%
- Activity [2]: Non-toxic
- inhibition [5]: 99%

SMILES: CC(C)CCC[C@@H](C)[C@H]1CC[C@H]2[C@@H]3CC=C4C[C@@H](O)CC[C@]4(C)[C@H]3CC[C@]12C
- inhibition [7]: Active

SMILES: CC[C@H](C)[C@H](N)C(=O)N[C@@H](CCC(=O)O)C(=O)N1CCC[C@H]1C(=O)N[C@@H](Cc1cnc[nH]1)C(=O)N[C@@H](CC(=O)O)C(=O)N[C@@H](Cc1c[nH]c2ccccc12)C(=O)N[C@H](C(=O)N[C@@H](CCCCN)C(=O)N[C@@H](CC(N)=O)C(=O)N[C@H](C(=O)N[C@H](C(=O)N[C@@H](CC(=O)O)C(=O)N[C@@H](CCCCN)C(=O)N[C@H](C(=O)N[C@@H](CC(=O)O)C(=O)N[C@@H](CCC(N)=O)C(=O)N[C@H](C(=O)N[C@H](C(=O)N[C@@H](Cc1cnc[nH]1)C(=O)N[C@@H](CC(=O)O)C(=O)N[C@@H](Cc1ccccc1)C(=O)N[C@H](C(=O)N[C@@H](CC(=O)O)C(=O)N[C@@H](CCCCN)C(=O)NCC(=O)N[C@@H](CO)C(=O)NCC(=O)N[C@@H](CCCCN)C(=O)N[C@@H](CCCCN)C(=O)N[C@@H](CCCCN)C(=O)N[C@@H](CCCCN)C(=O)N[C@@H](CSCC(=O)O[C@H]1CC[C@@]2(C)C(=CC[C@H]3[C@@H]4CC[C@H]([C@H](C)CCCC(C)C)[C@@]4(C)CC[C@@H]32)C1)C(=O)O)C(C)C)[C@@H](C)CC)[C@@H](C)CC)[C@@H](C)CC)[C@H](C)O)[C@@H](C)CC)[C@@H](C)O
- inhibition [1]: Active
- Activity [8]: 20%
- inhibition [3]: > 99%
- inhibition [4]: 90%
- Ratio [5]: 1000

SMILES: CC[C@H](C)[C@H](NC(=O)CNC(=O)[C@H](CO)NC(=O)CNC(=O)[C@H](CCCNC(=N)N)NC(=O)[C@H](CCCNC(=N)N)NC(=O)[C@H](CCCNC(=N)N)NC(=O)[C@H](CCC(N)=O)NC(=O)[C@H](CCCNC(=N)N)NC(=O)[C@H](CCCNC(=N)N)NC(=O)[C@H](CCCCN)NC(=O)[C@H](CCCCN)NC(=O)[C@H](CCCNC(=N)N)NC(=O)CNC(=O)[C@H](Cc1ccc(O)cc1)NC(C)=O)C(=O)N[C@@H](CCC(=O)O)C(=O)N1CCC[C@H]1C(=O)N[C@@H](Cc1cnc[nH]1)C(=O)N[C@@H](CC(=O)O)C(=O)N[C@@H](Cc1c[nH]c2ccccc12)C(=O)N[C@H](C(=O)N[C@@H](CCCCN)C(=O)N[C@@H](CC(N)=O)C(=O)N[C@H](C(=O)N[C@H](C(=O)N[C@H]1CSCC(=O)NCCC[C@H](C(=O)N[C@@H](CCC(N)=O)C(=O)N[C@H](C(=O)N[C@H](C(=O)N[C@@H](Cc2cnc[nH]2)C(=O)N[C@@H](CC(=O)O)C(=O)N[C@@H](Cc2ccccc2)C(=O)N[C@H](C(=O)N[C@@H](CC(=O)O)C(=O)N[C@@H](CCCCN)C(=O)O)C(C)C)[C@@H](C)CC)[C@@H](C)CC)NC(=O)[C@H]([C@@H](C)CC)NC(=O)[C@H](CCCCN)NC1=O)[C@@H](C)O)[C@@H](C)CC)[C@@H](C)O
- inhibition [9]: Active
- inhibition [7]: Active
- Activity [10]: Toxic

SMILES: CC[C@H](C)[C@H](NC(=O)CNC(=O)[C@H](CO)NC(=O)CNC(=O)[C@H](CCCNC(=N)N)NC(=O)[C@H](CCCNC(=N)N)NC(=O)[C@H](CCCNC(=N)N)NC(=O)[C@H](CCC(N)=O)NC(=O)[C@H](CCCNC(=N)N)NC(=O)[C@H](CCCNC(=N)N)NC(=O)[C@H](CCCCN)NC(=O)[C@H](CCCCN)NC(=O)[C@H](CCCNC(=N)N)NC(=O)CNC(=O)[C@@H](N)Cc1ccc(O)cc1)C(=O)N[C@@H](CCC(=O)O)C(=O)N1CCC[C@H]1C(=O)N[C@@H](Cc1cnc[nH]1)C(=O)N[C@@H](CC(=O)O)C(=O)N[C@@H](Cc1c[nH]c2ccccc12)C(=O)N[C@H](C(=O)N[C@@H](CCCCN)C(=O)N[C@@H](CC(N)=O)C(=O)N[C@H](C(=O)N[C@H](C(=O)N[C@@H](CC(=O)O)C(=O)N[C@@H](CCCCN)C(=O)N[C@H](C(=O)N[C@@H](CC(=O)O)C(=O)N[C@@H](CCC(N)=O)C(=O)N[C@H](C(=O)N[C@H](C(=O)N[C@@H](Cc1cnc[nH]1)C(=O)N[C@@H](CC(=O)O)C(=O)N[C@@H](Cc1ccccc1)C(=O)N[C@H](C(=O)N[C@@H](CC(=O)O)C(=O)N[C@@H](CCCCN)C(=O)O)C(C)C)[C@@H](C)CC)[C@@H](C)CC)[C@@H](C)CC)[C@@H](C)O)[C@@H](C)CC)[C@@H](C)O
- inhibition [11]: 99%

SMILES: CC(C)CCC[C@@H](C)[C@H]1CC[C@H]2[C@@H]3CC=C4C[C@@H](OC(=O)CSC[C@H](NC(=O)CNC(=O)[C@H](CO)NC(=O)CNC(=O)[C@H](CCCCN)NC(=O)[C@H](CCCCN)NC(=O)[C@H](CCCCN)NC(=O)[C@@H](N)CCCCN)C(=O)O)CC[C@]4(C)[C@H]3CC[C@]12C (H-KKKKGSGC(X1)-OH)
- inhibition [12]: > 90%
- inhibition [1]: Active
